# High-throughput results: PubChem, several laboratories
# CRFBP-R2 block = antagonists of CRF-BP/CRF-R2 complex, primary screen, cell-based, HEK293, calcium dye fluorescence, uHTS. actives 0.59% (n = 350,000). inhibition, % at 11.8 µM. AID 588475, 2011. CRF-induced calcium fluorescence;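 active means inhibition of the ligand-induced calcium signal above about 50% at the single tested concentration, limit read from the data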
# TAAR1 antag = human TAAR1 antagonists, primary screen, Fluo-8 calcium fluorescence, CHO RD-HGA16 cells. actives 1.5% (n = 360,000). Trace amine-associated receptor 1 (Homo sapiens), Q96RJ0. antagonist. inhibition, % at 3 µM;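 active means inhibition above a per-plate cutoff, the mean inhibition of test compounds on that plate plus 3 SD, cut at about 49% in these data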;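 further: 0% = DMSO plus EC80 beta-PEA response and 100% = DMSO alone without agonist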
# Target sequence (Q96RJ0 whole entry, looked up): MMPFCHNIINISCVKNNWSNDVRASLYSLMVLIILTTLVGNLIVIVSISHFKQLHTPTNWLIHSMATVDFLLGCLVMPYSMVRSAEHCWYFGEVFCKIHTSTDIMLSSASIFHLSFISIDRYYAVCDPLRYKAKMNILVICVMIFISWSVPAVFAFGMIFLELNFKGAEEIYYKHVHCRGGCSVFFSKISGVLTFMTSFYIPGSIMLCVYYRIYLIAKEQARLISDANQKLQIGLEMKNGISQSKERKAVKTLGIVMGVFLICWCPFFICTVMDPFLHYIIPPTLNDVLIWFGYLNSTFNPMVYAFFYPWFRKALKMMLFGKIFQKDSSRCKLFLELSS
#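 Assay system: RD-HGA16 CHO cells with stable hTAAR1 and Gα16 / Reagent: EC80 β-phenethylamine stimulus / Doses: 3 µM, single point / Timing: dye loading 75 min at 37 °C, then 30 min room temperature / Measured by: Fluo-8 intracellular calcium dye fluorescence, real-time kinetic reads / Controls: vehicle wells and EC80 agonist wells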
# TAAR1 ag = human TAAR1 agonists, primary screen, Fluo-8 calcium fluorescence, CHO RD-HGA16 cells; Trace amine-associated receptor 1 (Homo sapiens), Q96RJ0; vehicle wells 0%, saturating PEA agonist 100%; activation, % at 3 µM; actives 0.99% (n = 360,000);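 active means activation above the mean activation of all test compounds in the run plus 3 SD, cut at about 38% in these data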
#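 Test system: RD-HGA16 (CHO) cells co-expressing Gα16 and hTAAR1 | Doses: Single dose, 3 µM | Schedule: 17-24 h seeding, 75 min 37 °C dye, 30 min RT | Evaluation: % activation from peak over basal fluorescence ratio, DMSO-to-PEA scaled | Technique: Kinetic Fluo-8 calcium fluorescence | Benchmarks: Low control DMSO, high control PEA (EC100)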
# CRFR2-BP ag = agonists of CRF-BP/CRF-R2 complex, primary screen, cell-based, HEK293, calcium dye fluorescence, uHTS; activation, % at 13.2 µM; CRF-binding protein / CRF receptor 2 complex (human); calcium dye fluorescence (FLIPR); percent of saturating CRF peptide response; actives 0.46% (n = 350,000);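 active means activation of at least 50%, plus an integration ratio under a set limit after plate pattern correction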;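 further: plate controls were neutral control wells without compound for no effect and CRF at EC100 for full effect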
# ANO1 block = TMEM16A chloride channel inhibitors, primary screen, cell-based, HTS | HEK293 TMEM16A/YFP iodide influx fluorescence, ionomycin | normalized B-score (activity score, 25-100; higher = stronger inhibition) at 10 µM | actives 1.2% (n = 310,000);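 active means ratio plate-corrected score three or more library SD toward inhibition, starting fluorescence score within five deviations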;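 further: score derived from kinetic fluorescence span divided by baseline fluorescence per well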
# TMEM16A act = TMEM16A chloride channel activators or potentiators, primary screen, cell-based, HTS; Anoctamin-1 (Mus musculus), Q8BHY3; HEK293 TMEM16A/YFP-H148Q/I152L, iodide quench fluorescence; active compounds read low; B-score at 10 µM; actives 0.3% (n = 340,000);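 active means fluorescence-ratio B-score plate-corrected deviation score at least 3 library SD below zero, with starting fluorescence score within 5 deviations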;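 further: channel opened by trigger with iodide after compound preincubation; score built on the fluorescence ratio of max minus min over baseline; more negative score means more quench and so TMEM16A activation or potentiation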
# TAAR1 ag conf = human TAAR1 agonists, retest of hits, confirmation, Fluo-8 calcium fluorescence, CHO RD-HGA16 cells | activation, % at 3 µM | shares compounds with TAAR1 ag | scaled: DMSO 0%, maximal phenethylamine 100% | actives 82% (n = 2,400);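 active means activation above a cutoff set at the run's mean compound activation plus 3 SD, cut at about 39% in these data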
# Ga16 ag counter = nonselective calcium mobilization agonists, CHO-Ga16 cells, counter-screen for hTAAR1 agonist project, cell-based, fluorescence, CHO-Ga16 parental line. actives 50% (n = 2,400). activation, % at 3 µM. shares compounds with TAAR1 ag. Fluo-8 calcium fluorescence; normalized to maximal ATP response, DMSO zero. AID 651787, 2012;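 active means activation above the run cutoff, the mean activation over all tested wells plus 3 SD, cut at about 12% in these data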;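 further: 0% = DMSO wells and 100% = maximal ATP response on the peak over basal ratio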
# TAAR1 desensitize = TAAR1 desensitization by agonist hits, confirmation, counter-screen for TAAR1 agonist project, cell-based, fluorescence, tachyphylaxis | shares compounds with TAAR1 ag | CHO RD-HGA16 hTAAR1, Fluo-8 calcium, beta-PEA response inhibition | inhibition, % at 3 µM | actives 46% (n = 2,400);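 active means inhibition above the run cutoff, the mean inhibition of all test compounds plus 3 SD, cut at about 49% in these data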;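 further: beta-PEA stimulus applied at its EC80; loss of beta-PEA calcium signal after compound pretreatment read as receptor desensitization; 0% = DMSO with beta-PEA at EC80 and 100% = DMSO alone without agonist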
# Ga16 nonsel ant = inhibition of ATP-evoked calcium response in CHO-Ga16 cells, counter-screen for TAAR1 agonist project, cell-based, fluorescence; actives 39% (n = 2,400); CHO-Ga16 ATP-induced calcium, Fluo-8 fluorescence; shares compounds with TAAR1 ag; inhibition, % at 3 µM;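 active means inhibition above the plate's mean compound inhibition plus 3 SD, computed per plate, cut at about 22% in these data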;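 further: 0% = EC80 ATP with DMSO and 100% = DMSO wells without ATP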
# An asterisk follows results filed as active; i = inactive; . = no result shown. Rows were chosen to be rich in hits. Some 3.9% of all compounds tested hit in one or more screens of this group.
SMILES,CRFBP-R2 block,TAAR1 antag,TAAR1 ag,CRFR2-BP ag,ANO1 block,TMEM16A act,TAAR1 ag conf,Ga16 ag counter,TAAR1 desensitize,Ga16 nonsel ant
Cc1ccc(-c2c(C)sc(NC(=O)C3C4CCC(O4)C3C(=O)O)c2C(=O)OC(C)C)cc1 (stereo unspecified),-17,7,16,0,i,i,.,.,.,.
O=C(Nc1nnc(-c2ccc(Cl)cc2)o1)c1nc2ccccc2s1,-121,29,92*,187*,i,-13*,85*,71*,50*,54*
Clc1ccc2oc(SCc3cccnc3)nc2c1,-3,-11,5,-1,i,i,.,.,.,.
Clc1cccc(Cl)c1CSc1nnc(-c2ccncc2)s1,-41,79*,117*,26,i,i,128*,117*,100*,75*
CC1(C)CC(=O)C=C(c2ccc(F)nc2)C1,4,4,12,0,.,i,.,.,.,.
CCOc1ccc(NC(=O)N2CCC(c3ccc(C)cc3)C2)cc1 (stereo unspecified),0,38,51*,0,i,i,7,4,11,10
CN(C(=O)COC(=O)CCC1CCCCC1)c1c(N)n(Cc2ccccc2)c(=O)[nH]c1=O,-17,3,0,14,i,i,.,.,.,.
CCC(Cc1ccccc1)NC(=O)C1CC1 (stereo unspecified),-1,6,1,0,i,i,.,.,.,.
CCOc1ccccc1-n1nnnc1SC(C)C(=O)OC (stereo unspecified),-2,-19,0,-3,i,i,.,.,.,.
CCc1ccc(/C=N/NC(=O)c2nnn(-c3nonc3N)c2CN2CCOCC2)cc1,-55,3,63*,-1,i,i,59*,52*,20,16
COc1ccccc1NC1=C(Cl)C(=O)N(c2ccccc2)C1=O,45,5,-2,0,i,i,.,.,.,.
C[C@H](NC(=O)[C@@H]1CSC2c3ccccc3C(=O)N21)C(=O)NCCc1ccccc1 (stereo partly specified),-2,15,68*,-1,i,i,81*,0,41,6
Cn1c(C(=O)NN)cc2cc(Oc3ccccc3)ccc21,-3,2,4,-1,i,i,.,.,.,.
O=c1c2ccccc2nnn1CSc1ccccc1F,-6,45,60*,-1,i,i,6,2,3,12
CCCc1c(C(=O)N/N=C/c2cccs2)nnn1-c1nonc1N,-2,-14,65*,0,i,i,27,19*,4,15
CCOc1ccc(-c2c(C(=O)N/N=C/c3ccc(OC)cc3)nnn2-c2nonc2N)cc1,-169,5,51*,1,i,i,47*,23*,4,4
COc1ccc(-c2csc(NCCc3nc4cc(C(=O)NCCCO)ccc4n3Cc3ccc(C)cc3)n2)cc1,6,18,13,-1,i,i,.,.,.,.
O=C(N/N=C/c1ccc(OCc2ccc(F)cc2)cc1)c1ccccc1,3,5,43*,3,i,i,18,3,-1,0
COc1ccccc1-c1cc2nc(NCCc3ccncc3)ccn2n1,.,8,5,.,.,.,.,.,.,.
CCOC(=O)c1cnc2ccc(OC)cc2c1NCc1ccccc1,-20,8,8,1,i,i,.,.,.,.
Cc1ccc(F)cc1NC(=O)CSc1n[nH]c(N)n1,4,-8,0,1,.,i,.,.,.,.
CC(Sc1ccccc1)C(=O)NCCc1ccccc1 (stereo unspecified),3,-10,42*,-4,i,i,74*,1,26,2
COc1ccc(NC(=O)CSc2nnc(-c3ccccn3)n2N)cc1Cl,-27,22,44*,2,i,i,61*,2,24,4
CCc1c(C)nc2ncnn2c1NCCc1ccccc1,0,13,76*,0,i,i,92*,13*,61*,24*
Cc1sc2ncnc(N3CCC(C(=O)NNC(=O)c4ccc(Cl)cc4)CC3)c2c1C,2,44,10,-3,i,i,.,.,.,.
SMILES,CRFBP-R2 block,TAAR1 antag,TAAR1 ag,CRFR2-BP ag,ANO1 block,TMEM16A act,TAAR1 ag conf,Ga16 ag counter,TAAR1 desensitize,Ga16 nonsel ant
Cc1ccccc1C(=O)NNC(=O)c1ccc(Br)cc1,-18,-9,2,6,i,i,.,.,.,.
COC(=O)C1=C(C)N(Cc2cccc(C(F)(F)F)c2)C(=NCC2CC2)NC1c1cccc(F)c1 (stereo unspecified),.,97*,131*,.,.,.,104*,70*,92*,81*
CC(C)OC(=O)/C(=C/c1ccc2c(c1)c1ccccc1n2C)NC(=O)c1ccccc1,23,33,7,-2,i,i,.,.,.,.
O=C(CN1CCc2ccccc2C1)Nc1ccccc1C(F)(F)F,13,4,56*,0,i,i,75*,10,52*,4
CCOCCCn1c(=S)[nH]c2cc(C(=O)NCCc3ccccc3)ccc2c1=O,3,-9,44*,0,i,i,50*,7,21,10
CC1(C)NC(=O)N(CC(=O)OCC(=O)c2ccc(Br)s2)C1=O,0,-14,0,0,.,i,.,.,.,.
Cc1nn(-c2ccccc2)c(C)c1/C=N/n1c(-c2ccncc2)n[nH]c1=S,-52,-6,47*,2,i,i,93*,18*,24,-5
